# Source: publication PMC11613190 (iScience, 2024)
# How the values were obtained:
# T2R14 [1] = target: T1, T2R14 (Homo sapiens, UniProt Q9NYV8); assay: Intracellular calcium mobilization in human bronchial epithelial; assay type: cell-based
# T1 sequence (Q9NYV8 1-317): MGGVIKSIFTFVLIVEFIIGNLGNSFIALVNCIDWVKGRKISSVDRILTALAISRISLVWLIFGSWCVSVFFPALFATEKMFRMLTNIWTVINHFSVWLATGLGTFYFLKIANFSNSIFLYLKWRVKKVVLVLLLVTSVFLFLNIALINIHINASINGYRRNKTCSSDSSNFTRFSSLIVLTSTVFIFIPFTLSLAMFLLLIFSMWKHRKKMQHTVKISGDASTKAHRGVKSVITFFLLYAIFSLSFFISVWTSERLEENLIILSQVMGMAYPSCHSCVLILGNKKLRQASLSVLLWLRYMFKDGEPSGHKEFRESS
# T2R14 [2] = target: T1, T2R14; assay: Intracellular calcium mobilization in HEK293T cells overexpressing T2R14; assay type: cell-based; conditions: for Intracellular calcium mobilization: HEK293T cells overexpressing T2R14, concentration series
# Outline: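 HEK293T cells overexpressing T2R14 were loaded for agonist-induced intracellular calcium mobilization. They were treated with increasing concentrations of the bacterial quorum-sensing molecule 3-oxo-C12-AHL (4.5–300 μM), tyrosol (15–1000 μM) or farnesol (7.5–500 μM).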
# [3] = test system: CF HBE cells cultured at ALI; assay: Total nitrate/nitrite release, fluorometric assay, CF HBE ALI cultures; assay type: cell-based, human; conditions: for Effect on AIP-1 stimulated nitrate release: inhibitor 10 μM with AIP-1 50 μM; for Effect on nitrate release evoked by C12: inhibitor 10 μM with C12 100 μM
# Outline: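 Primary CF human bronchial epithelial cells, carrying scrambled shRNA or T2R14 knockdown, were seeded on collagen-coated Transwells at 500,000 cells/well and grown at air-liquid interface to day 30. The apical surface was exposed for 18 h to C12 (100 µM) or AIP-1 (50 µM), with or without gallein or U73122 (10 μM each). Apical secretions were mixed with reductase cofactor for 30 min at room temperature, then total nitrate/nitrite was read fluorometrically.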
# NuLi-1 and CuFi-1 cells = assay: cAMP response to CFTR corrector in airway epithelial cell lines; assay type: cell-based, human; conditions: 5 µM for 24 h
# [4] = EC50, intracellular calcium mobilization, both BCF and BD cells
smiles,measurement,setting,value
"CCCCCCCCCC(=O)CC(=O)N[C@H]1CCOC1=O [C12, 3-oxo-12-AHL]",EC50,"T2R14 [1]; read-out: EC50, intracellular calcium mobilization, both BCF and BD cells",~100 µM
same,Intracellular calcium mobilization,T2R14 [2],concentration dependent increase in intracellular calcium mobilization
same,EC50,"T2R14 [2]; read-out: EC50, intracellular calcium mobilization, HEK 293T cells overexpressing T2R14",~60 µM
same,Total nitrate release vs untreated controls,"[3]; apical exposure 18 h, C12 100 μM, AIP-1 50 μM",significant elevation of total nitrate release
"CN(C)CCOC(c1ccccc1)c1ccccc1 [DPH, diphenhydramine]",EC50,"T2R14 [1]; EC50, Ca2+ mobilization, all the cell types investigated (NuLi-1, CuFi-1, BD, BCF)",~500 µM
O=C1OC2(c3ccccc31)c1ccc(O)c(O)c1Oc1c2ccc(O)c1O [Gallein],Effect on AIP-1 stimulated nitrate release,[3],without altering the AIP-1 stimulated release significantly
same,Effect on nitrate release evoked by C12,[3],reduced the nitrate release evoked by C12
COc1ccc2c(c1)CC[C@@H]1[C@@H]2CC[C@]2(C)[C@@H](NCCCCCCN3C(=O)C=CC3=O)CC[C@@H]12 [U73122],Effect on AIP-1 stimulated nitrate release,[3],without altering the AIP-1 stimulated release significantly
same,Effect on nitrate release evoked by C12,[3],reduced the nitrate release evoked by C12
"Cc1ccc(NC(=O)C2(c3ccc4c(c3)OC(F)(F)O4)CC2)nc1-c1cccc(C(=O)O)c1 [VX-809, lumacaftor]",cAMP levels in response to forskolin,NuLi-1 and CuFi-1 cells; CuFi-1 cells,significant increase in cAMP levels
same,cAMP levels in response to forskolin,NuLi-1 and CuFi-1 cells; NuLi cells,No significant change
CC(C)=CCC/C(C)=C/CC/C(C)=C/CO [farnesol],EC50,T2R14 [1]; [4],~120 µM
same,Intracellular calcium mobilization,T2R14 [2],concentration dependent increase in intracellular calcium mobilization
OCCc1ccc(O)cc1 [tyrosol],EC50,T2R14 [1]; [4],~100 µM
same,Intracellular calcium mobilization,T2R14 [2],concentration dependent increase in intracellular calcium mobilization
